Reference: ChEMBL document CHEMBL1140923, “Discovery of imidazo[1,2-b]thiazole derivatives as novel SIRT1 activators” (J Med Chem, 2009)
Calls of active or inactive are those of the source. The calls are words filed in the database; no cut-off is given here.

Columns and labels:
[1] = biological target: T1, NAD-dependent protein deacetylase sirtuin-1 (Homo sapiens) (UniProt Q96EB6); experiment: Activation of human SIRT1 expressed in Escherichia coli BL21Start assessed as concentration required to increase 50% enzyme activity by mass spectrometry assay
T1 sequence (whole entry): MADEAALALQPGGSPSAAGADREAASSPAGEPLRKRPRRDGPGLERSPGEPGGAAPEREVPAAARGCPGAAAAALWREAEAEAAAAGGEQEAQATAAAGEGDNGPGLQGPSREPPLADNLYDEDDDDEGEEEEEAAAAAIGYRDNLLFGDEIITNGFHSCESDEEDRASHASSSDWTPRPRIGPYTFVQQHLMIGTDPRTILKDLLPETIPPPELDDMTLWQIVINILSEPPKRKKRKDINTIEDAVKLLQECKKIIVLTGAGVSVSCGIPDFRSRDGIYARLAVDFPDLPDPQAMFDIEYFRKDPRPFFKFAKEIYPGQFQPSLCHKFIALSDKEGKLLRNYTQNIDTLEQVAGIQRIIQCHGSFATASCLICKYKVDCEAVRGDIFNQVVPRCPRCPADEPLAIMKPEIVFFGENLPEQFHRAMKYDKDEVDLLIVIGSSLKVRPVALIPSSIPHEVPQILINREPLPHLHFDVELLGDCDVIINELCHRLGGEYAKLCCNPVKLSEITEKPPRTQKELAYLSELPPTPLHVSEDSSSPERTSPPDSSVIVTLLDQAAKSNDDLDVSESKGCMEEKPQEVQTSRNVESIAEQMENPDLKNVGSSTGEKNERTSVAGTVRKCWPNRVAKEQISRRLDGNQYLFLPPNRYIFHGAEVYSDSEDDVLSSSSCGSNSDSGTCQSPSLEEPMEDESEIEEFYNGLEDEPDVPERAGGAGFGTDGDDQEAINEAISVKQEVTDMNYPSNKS
In short: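 Truncated SIRT1 was expressed in E. coli BL21Start (DE3) and purified on Ni2+ chelate. Reaction: 10 nM enzyme, 0.5 µM biotinylated, fluorophore-tagged p53-derived 20-mer acetyl-lysine peptide and 120 µM NAD+, in 50 mM Tris-acetate pH 8 with NaCl, KCl, MgCl2, 5 mM DTT and 0.05% BSA; DMSO vehicle; 25 min at 25 °C. Stopped with formic acid/nicotinamide; acetylated versus deacetylated peptide read by mass spectrometry. EC1.5 is the concentration raising activity by 50%, the mean of three titration curves.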

[2] = Cmax in C57BL/6 mouse at 100 mg/kg, po or 10 mg/kg, iv; format: ADME, organism-based; details: in vivo
In short: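 Male C57BL/6 mice (18-22 g; 3 per dose group per time point), given 100 mg/kg po as the hydrochloride salt in 2% HPMC + 0.2% DOSS, or 10 mg/kg iv by tail vein in 10% ethanol/40% polyethylene glycol/50% H2O. Plasma was taken at 5, 30, 120 and 360 min after dosing and drug levels were measured.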

[3] = Cmax in Sprague-Dawley rat at 100 mg/kg, po or 10 mg/kg, iv; format: ADME, organism-based; details: in vivo
In short: (§1)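 Male Sprague-Dawley rats (250 g, 3 per dose group) received 100 mg/kg by oral gavage in 2% HPMC + 0.2% DOSS, or 10 mg/kg iv by tail vein in 10% ethanol/40% PEG/50% H2O. Blood was drawn at 0.033-24 h postdose for drug levels.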

[4] = AUC in Sprague-Dawley rat at 100 mg/kg, po or 10 mg/kg, iv; format: ADME, organism-based; details: plasma; in short: as §1
Mus musculus [5] = experiment: Antidiabetic activity in diet-induced obesity C57BL/6 mouse model assessed as reduction of fed blood glucose level at 100 mg/kg, po daily once for 1 week after 10 weeks; format: functional; design: scale not given: the % may be the effect or the level left
In short: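 Male C57BL/6 mice were fed a 60%-fat diet from 9 weeks of age until about 40 g, in groups of 6-10. They were dosed by oral gavage once daily in 2% HPMC + 0.2% DOSS, with 29 at 100 mg/kg and rosiglitazone at 5 mg/kg, alongside vehicle groups on lean and high-fat diet. Fed glucose was read at weeks 2, 4, 6, 8 and 10. Clinical chemistry and hematology were also measured. Analysis by ANOVA.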

Mus musculus [6] = experiment: Antidiabetic activity in C57BL/6 mouse assessed as overt sign of hypoglycemia at 100 mg/kg, po daily once after 10 weeks; format: functional, organism-based; design: dose 100 mg/kg
In short: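 Lean chow-fed mice were dosed 100 mg/kg po daily in 2% HPMC + 0.2% DOSS for 10 weeks and watched for overt hypoglycemia.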

Rattus norvegicus = experiment: Antidiabetic activity in genetic Zucker fa/fa rat model assessed as increase in glucose infusion rate at 100 mg/kg, po daily once after 4 weeks by hyperinsulinemic-euglycemic clamp; format: functional
In short: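 Zucker fa/fa rats, cannulated 5 days beforehand and fasted 8 h, underwent the clamp after 4 weeks of dosing. [3-3H]glucose tracer was primed and infused, then insulin 25 (mU/kg)/min was started. Variable 50% dextrose held blood glucose at 100 mg/dL over 120 min, with tracer specific activity sampled at 110 and 120 min.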

[7] = Inhibition of CYP1A at 25 uM; format: ADME
In short: (§2)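 Inhibition of CYP isozymes was tested up to a highest concentration of 25 µM.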

Cytochrome P450 2C9 = Cytochrome P450 2C9 (Homo sapiens, UniProt P11712); experiment: Inhibition of CYP2C9 at 25 uM; format: ADME; in short: as §2
[8] = biological target: T2, Muscarinic acetylcholine receptor M2 (Homo sapiens, UniProt P08172); experiment: Inhibition of muscarinic M2 receptor
T2 sequence (P08172 whole entry): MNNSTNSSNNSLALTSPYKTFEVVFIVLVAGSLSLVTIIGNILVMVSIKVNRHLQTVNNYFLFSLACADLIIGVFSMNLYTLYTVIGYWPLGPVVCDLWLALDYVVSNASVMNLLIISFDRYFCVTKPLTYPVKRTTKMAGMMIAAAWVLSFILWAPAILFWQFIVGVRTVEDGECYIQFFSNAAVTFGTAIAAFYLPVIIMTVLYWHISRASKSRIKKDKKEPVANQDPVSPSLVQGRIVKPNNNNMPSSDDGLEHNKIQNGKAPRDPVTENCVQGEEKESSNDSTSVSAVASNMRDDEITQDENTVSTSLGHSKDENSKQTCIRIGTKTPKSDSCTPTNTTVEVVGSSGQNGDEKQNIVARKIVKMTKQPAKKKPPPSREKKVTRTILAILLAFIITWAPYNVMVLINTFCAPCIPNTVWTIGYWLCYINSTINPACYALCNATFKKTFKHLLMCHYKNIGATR

[9] = biological target: Sodium-dependent noradrenaline transporter (Homo sapiens, UniProt P23975); experiment: Inhibition of norepinephrine transporter
Sodium-dependent noradrenaline transporter, sequence (P23975 whole entry): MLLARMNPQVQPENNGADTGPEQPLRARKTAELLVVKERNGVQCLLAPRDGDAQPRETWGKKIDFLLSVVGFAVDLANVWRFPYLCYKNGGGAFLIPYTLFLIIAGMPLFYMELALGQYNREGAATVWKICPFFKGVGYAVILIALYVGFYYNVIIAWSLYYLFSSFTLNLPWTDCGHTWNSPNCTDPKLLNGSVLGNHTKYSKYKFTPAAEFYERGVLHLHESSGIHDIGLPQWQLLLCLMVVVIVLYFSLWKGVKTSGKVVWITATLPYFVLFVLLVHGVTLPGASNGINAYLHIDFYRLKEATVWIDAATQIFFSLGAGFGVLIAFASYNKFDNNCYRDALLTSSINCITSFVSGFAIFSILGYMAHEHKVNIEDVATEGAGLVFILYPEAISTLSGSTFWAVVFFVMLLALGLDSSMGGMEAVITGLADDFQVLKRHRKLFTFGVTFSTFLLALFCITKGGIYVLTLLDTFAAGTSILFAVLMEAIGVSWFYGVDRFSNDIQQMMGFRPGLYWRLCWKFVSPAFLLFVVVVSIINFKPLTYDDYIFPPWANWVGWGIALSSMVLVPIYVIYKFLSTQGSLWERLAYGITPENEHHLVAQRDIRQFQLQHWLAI

Cytochrome P450 2C9, sequence (P11712 whole entry): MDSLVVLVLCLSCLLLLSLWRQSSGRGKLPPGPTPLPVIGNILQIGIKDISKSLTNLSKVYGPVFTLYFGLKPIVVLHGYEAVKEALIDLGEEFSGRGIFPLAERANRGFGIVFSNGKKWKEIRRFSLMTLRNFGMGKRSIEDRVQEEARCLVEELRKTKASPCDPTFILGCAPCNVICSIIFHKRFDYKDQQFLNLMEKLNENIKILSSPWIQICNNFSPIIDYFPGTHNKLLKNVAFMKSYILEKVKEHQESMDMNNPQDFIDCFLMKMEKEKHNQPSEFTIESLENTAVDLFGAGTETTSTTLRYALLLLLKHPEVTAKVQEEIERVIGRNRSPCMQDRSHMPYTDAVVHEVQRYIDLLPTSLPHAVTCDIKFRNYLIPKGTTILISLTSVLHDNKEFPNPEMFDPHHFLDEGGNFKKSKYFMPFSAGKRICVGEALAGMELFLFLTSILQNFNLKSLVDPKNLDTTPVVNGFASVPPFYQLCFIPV

SMILES: O=C(Nc1ccccc1-c1cn2c(CN3CCNCC3)csc2n1)c1cnc2ccccc2n1
- Activity [1]: 0.16 µM
- Cmax [2]: 1000 nM
- Cmax [3]: 320 nM
- AUC [4]: 3700 ng·h/mL
- Activity (Mus musculus [5]): 15%
- Activity (Mus musculus [6]): inactive
- Activity (Rattus norvegicus): 35%
- Activity [7]: Not Active
- Activity (Cytochrome P450 2C9): Not Active
- IC50 [8]: 6.28 µM
- IC50 [9]: 2.47 µM
